Test results taken from ChEMBL document CHEMBL1148085, “Indole alkaloids from Peschiera laeta that enhance vinblastine-mediated cytotoxicity with multidrug-resistant cells” (1994).
Values after ≈ are worked out from the molar mass of the structure shown. Active and inactive are the calls of the source. No cut-off for these calls is given here.

Key:
HT = experiment: Cytotoxicity against human HT cells by SRB assay; format: functional; conditions: read-out: ED50 (the source's name)
In short: (§1)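 Compounds in 10% DMSO added to cell suspension; 72 h at 37° in humidified 5% CO2. Cells fixed with cold trichloroacetic acid at 4° for 1 h, sulforhodamine B stained 30 min, dye solubilized in 10 mM Tris base, OD 515 nm. A zero-day control was subtracted. Survival is relative to solvent-treated cultures over various concentrations.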

ZR-75-1 = experiment: Cytotoxicity against human ZR-75-1 cells by SRB assay; format: functional; conditions: read-out: ED50 (the source's name); in short: as §1
[1] = Cytotoxicity against human drug-resistant KBV1 cells by SRB assay in presence of vinblastine; format: functional; conditions: KB-V1, read-out: ED50 (the source's name)
In short: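 Same SRB protocol (72 h, 37°, 5% CO2, TCA fix, OD 515 nm, zero-day subtraction). KB-V1 cells were exposed to various compound concentrations with vinblastine at 1 μg/ml in the medium. Survival is relative to solvent-treated controls.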

[2] = Cytotoxicity against human U373 cells by SRB assay; format: functional, U-373MG ATCC; conditions: U373 MG, read-out: ED50 (the source's name); in short: as §1
LNCaP = experiment: Cytotoxicity against human LNCAP cells by SRB assay; format: functional; conditions: read-out: ED50 (the source's name); in short: as §1
[3] = Cytotoxicity against human BC1 cells by SRB assay; format: functional; conditions: read-out: ED50 (the source's name); in short: as §1
A-431 = experiment: Cytotoxicity against human A431 cells by SRB assay; format: functional; conditions: read-out: ED50 (the source's name); in short: as §1
Col2 = experiment: Cytotoxicity against human Col2 cells by SRB assay; format: functional; conditions: read-out: ED50 (the source's name); in short: as §1
KB = experiment: Cytotoxicity against human KB cells by SRB assay; format: functional; conditions: read-out: ED50 (the source's name); in short: as §1
SK-MEL-2 = experiment: Cytotoxicity against human SK-MEL-2 cells by SRB assay; format: functional; conditions: read-out: ED50 (the source's name); in short: as §1
P388 = experiment: Cytotoxicity against mouse P388 cells after 48 hrs by SRB assay; format: functional; conditions: P388, 48 h, read-out: ED50 (the source's name)
In short: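 P-388 cells at 10×10^4 cells/ml, exposed to compounds for 48 h at 37° in 5% CO2. Plates were centrifuged and supernatant removed, then cells fixed with 20% trichloroacetic acid at 4° for 1 h. Sulforhodamine B staining and OD read as for the adherent lines. Survival is relative to solvent controls.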

Lu1 = experiment: Cytotoxicity against human Lu1 cells by SRB assay; format: functional; conditions: read-out: ED50 (the source's name); in short: as §1
[4] = Cytotoxicity against human drug-resistant KBV1 cells by SRB assay in absence of vinblastine; format: functional; conditions: KB-V1, read-out: ED50 (the source's name); in short: as §1
KBV1 = experiment: Inhibition of ATP-dependent [3H]vinblastine binding to p-glycoprotein in multidrug-resistant human KBV1 cells; format: cell-based
In short: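 Plasma membrane vesicles from KB-V1 cells (60 μg protein) as P-glycoprotein source. Incubated with […] [3H]vinblastine and various compound concentrations (from DMSO) for 20 min at room temperature. Terminated by filtration onto BSA-pretreated glass fiber filters.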

Row | SMILES | EC50 (HT) | EC50 (ZR-75-1) | EC50 [1] | EC50 [2] | EC50 (LNCaP) | EC50 [3] | EC50 (A-431) | EC50 (Col2) | EC50 (KB) | EC50 (SK-MEL-2) | EC50 (P388) | EC50 (Lu1) | EC50 [4] | Activity (KBV1)
1 | CC[C@H]1C[C@@H]2CN3CCc4c([nH]c5ccccc45)[C@](C(=O)OC)(C2)[C@H]13 [CORONARIDINE] | > 20 µg/mL | > 20 µg/mL | 1.9 µg/mL | 12 µg/mL (≈ 35.5 µM) | 10.7 µg/mL (≈ 31.6 µM) | 7.5 µg/mL (≈ 22.2 µM) | 19.1 µg/mL (≈ 56.4 µM) | > 20 µg/mL | 13.6 µg/mL (≈ 40.2 µM) | > 20 µg/mL | 3.8 µg/mL (≈ 11.2 µM) | 10.9 µg/mL (≈ 32.2 µM) | 11.2 µg/mL (≈ 33.1 µM) | 
2 | CC[C@]1(O)C[C@@H]2CN(CCc3c([nH]c4ccccc34)[C@@](C(=O)OC)(c3cc4c(cc3OC)N(C)[C@H]3[C@@](O)(C(=O)OC)[C@H](OC(C)=O)[C@]5(CC)C=CCN6CC[C@]43[C@@H]65)C2)C1 [VINBLASTINE] | 0.02 µg/mL (≈ 0.0247 µM) | 0.3 µg/mL (≈ 0.37 µM) | 0.5 µg/mL | 1.1 µg/mL (≈ 1.36 µM) | 0.1 µg/mL (≈ 0.123 µM) | 0.06 µg/mL (≈ 0.074 µM) | 0.05 µg/mL (≈ 0.0617 µM) | 0.01 µg/mL (≈ 0.0123 µM) | 0.002 µg/mL (≈ 0.00247 µM) | 0.01 µg/mL (≈ 0.0123 µM) | 0.02 µg/mL (≈ 0.0247 µM) | 0.02 µg/mL (≈ 0.0247 µM) | 2.6 µg/mL (≈ 3.21 µM) | 
3 | C/C=C1/CC2[C@H](C(=O)OC)C(NC)Cc3c([nH]c4ccccc34)[C@@H](c3cc4c(cc3OC)C3CCN5C[C@H]6C[C@H](CC)[C@H]5[C@@](C(=O)OC)(C6)C3N4)C[C@H]12 (some centres not stated) [VOACAMINE] |  |  |  |  |  |  |  |  |  |  |  |  |  | Active
